Measurements from different studies.
Compare with care: the assays were run in different laboratories.
Target: Serine/threonine-protein kinase 3 (STK3, Homo sapiens, UniProt Q13188)
One construct used (Q13188 1-491): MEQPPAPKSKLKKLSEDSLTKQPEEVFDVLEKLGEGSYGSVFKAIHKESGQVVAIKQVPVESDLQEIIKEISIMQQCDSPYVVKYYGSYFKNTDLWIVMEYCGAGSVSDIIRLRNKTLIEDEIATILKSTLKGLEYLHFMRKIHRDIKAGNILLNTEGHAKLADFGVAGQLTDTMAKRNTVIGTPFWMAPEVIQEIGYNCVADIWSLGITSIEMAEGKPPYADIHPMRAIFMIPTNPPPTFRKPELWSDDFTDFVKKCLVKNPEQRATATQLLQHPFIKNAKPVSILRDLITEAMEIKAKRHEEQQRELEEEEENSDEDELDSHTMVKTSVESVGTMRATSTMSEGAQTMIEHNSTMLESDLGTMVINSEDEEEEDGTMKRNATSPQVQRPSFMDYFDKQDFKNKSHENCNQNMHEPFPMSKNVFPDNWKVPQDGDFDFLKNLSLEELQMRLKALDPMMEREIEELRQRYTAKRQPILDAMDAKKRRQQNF

observed | mode | method | cell line | concentration | quantity | value | SMILES
enzyme activity | inhibitor |  |  | 10 µM | remaining activity | 104% | CC(C)(C)C(=O)c1sc(NC2CCCCC2)nc1N
enzyme activity | inhibitor | radiometric |  | 1 µM | remaining activity | 89% | CC(C)(C)c1nc2c(s1)c1nc(N)ncc1c1ccc(NS(=O)(=O)c3c(F)cccc3F)c(F)c12
enzyme activity | inhibitor | radiometric |  | 1 µM | remaining activity | 67% | COc1cc(Nc2cnc(C#N)c(O[C@H](C)CN(C)C)n2)ncc1-c1cnn(C)c1
enzyme activity | inhibitor |  |  | 10 µM | remaining activity | 97% | Nc1nc(NC2CCCCC2)sc1C(=O)c1ccccc1
cell-free assay |  | competition with immobilised ligand |  | 1 µM | remaining binding | 84% | C[C@H](c1cccc(C#N)c1)n1cc(Cl)cc(C(N)=O)c1=N
enzyme activity | inhibitor |  |  | 23.5 nM | remaining activity | 97% | Cc1ccc(C(=O)Nc2ccc(CN3CCN(C)CC3)c(C(F)(F)F)c2)cc1C#Cc1cnc2cccnn12
cell-free assay |  | competition with immobilised ligand |  | 1 µM | remaining binding | 100% | CC1=C(C#N)C(c2ccc3c(c2)c(NC(=O)c2ccccc2C)nn3C)C(C#N)=C(C)N1
thermal stability |  | DSF |  | 10 µM | ΔTm | -0.1 °C | CCN1CCC2(CC1)NC(=O)c1c(c3ccc(Cl)c(Cl)c3n1C)C2C#N (racemic)
enzyme activity | inhibitor |  |  | 1 µM | inhibition | < 10% | CCCS(=O)(=O)Nc1ccc(F)c(C(=O)c2c[nH]c3ncc(-c4ccc(Cl)cc4)cc23)c1F
cell-free assay | inhibitor |  |  | 20 µM | remaining signal | 6.6% | Nc1ncnc2occ(-c3ccc(NC(=O)Nc4cc(C(F)(F)F)ccc4F)cc3)c12
cell-free assay |  |  |  | 0.5 µM | remaining signal | 40.9% | N#CCCc1ccc2c(c1)-c1[nH]c3ccc([N+](=O)[O-])cc3c1CC(=O)N2
enzyme activity | inhibitor |  |  | 10 µM | remaining activity | 115% | Oc1cccc(-c2nc(N3CCOCC3)c3oc4ncccc4c3n2)c1
thermal stability |  | DSF |  | 10 µM | ΔTm | -0.2 °C | CN1CCC2(CC1)NC(=O)c1c(c3ccc(Cl)c(Cl)c3n1C)C2C#N (racemic)
cell-free assay |  | competition with immobilised ligand |  | 1 µM | remaining binding | 92% | N#CC1(c2ccccn2)CCN(Cc2cc(C(=O)N3CCCC3)c(=O)n3ccccc23)CC1
thermal stability |  | DSF |  | 10 µM | ΔTm | 0.2 °C | CC1(C)NC(=O)c2[nH]c3c(Cl)c(Cl)ccc3c2C1C#N (stereo not shown)
binding |  | competition with immobilised ligand |  | 1 µM | remaining binding | 76% | O=C(N[C@H]1CCCCC/C=C\C2C[C@@]2(C(=O)O)NC(=O)[C@@H]2C[C@@H](Oc3ccncc3)CN2C1=O)OC1CCCC1 (stereo partly shown)
cell-free assay | inhibitor |  |  | 0.3 µM | inhibition | 1% | Cc1ccc(Nc2nccc(N(C)c3ccc4c(C)n(C)nc4c3)n2)cc1S(N)(=O)=O
enzyme activity | inhibitor |  |  | 1 µM | inhibition | 1% | COc1cc2ncnc(Nc3ccc(Oc4ccccc4)c(C)c3C)c2cc1OC
enzyme activity | inhibitor |  |  | 0.1 µM | activity vs control | 98% | Cc1cc(NC(=O)c2cccc3cc(-c4cccc5[nH]nc(N)c45)ccc23)ccc1F

observed | mode | method | cell line | concentration | quantity | value | SMILES
target engagement in cells | inhibitor | chemoproteomics | Huh-7 | 10 µM | inhibition | -56.5% | CCN1CCN(Cc2ccc(NC(=O)c3ccc(C)c(Oc4ccnc5[nH]ccc45)c3)cc2C(F)(F)F)CC1
cell-free assay |  | competition with immobilised ligand |  | 1 µM | remaining binding | 92% | CO[C@@H](C)c1c(Nc2ccc([C@H](N(C)C(=O)C3CCS(=O)(=O)CC3)C(F)(F)F)cc2)cnc2cc(Cl)nn12
cell-free assay |  |  |  | 0.5 µM | remaining signal | 24.8% | CCN(CC)CCNC(=O)c1c(C)[nH]c(/C=C2\C(=O)Nc3ccc(F)cc32)c1C
cell-free assay |  | competition with immobilised ligand |  | 1 µM | remaining binding | 90% | Cc1c(NC(=O)c2cc(C(N)=O)nc3cc(F)ccc23)c(C(F)(F)F)nn1Cc1ccc(C(C)(C)C)cc1
thermal stability |  | DSF |  | 10 µM | ΔTm | 0.4 °C | Cn1c2c(c3ccc(Cl)c(Cl)c31)C(C#N)C1(CCCC1)NC2=O (stereo not shown)
cell-free assay |  | competition with immobilised ligand |  | 1 µM | remaining binding | 94% | NS(=O)(=O)c1cc(NC(=O)C2(c3ccccc3Cl)CC2)ccc1Oc1cccc(Cl)c1
cell-free assay |  |  |  | 0.5 µM | remaining signal | 24.3% | CN(C)S(=O)(=O)c1ccc2c(c1)/C(=C/c1cc3c([nH]1)CCCC3)C(=O)N2
enzyme activity | inhibitor |  |  | 5 µM | remaining activity | 120% | O=C(Nc1cnn(-c2csc(C(=O)NC3COC3)c2)c1)Nc1ccccc1Cl
enzyme activity | inhibitor |  |  | 1 µM | remaining activity | 97% | COc1cc(Cl)c(C(=O)N[C@@H](CN[C@H]2CC[C@@H](N)CC2)Cc2ccc(C#N)cc2)cc1-c1ccc(CN[C@H](C)c2ccc(C)cc2)o1
enzyme activity | inhibitor |  |  | 1 µM | activity vs control | 78% | Cc1ccc(C(=O)NCc2ccsc2)cc1C#Cc1cn(C(C)C)c2ncnc(N)c12
thermal stability |  | DSF |  | 10 µM | ΔTm | -0.1 °C | Cn1c2c(c3ccc(Cl)c(Cl)c31)C(C#N)C1(CCOCC1)NC2=O (stereo not shown)
cell-free assay |  |  |  | 0.5 µM | remaining signal | 93.7% | CS(=O)(=O)CCNCc1ccc(-c2ccc3ncnc(Nc4ccc(OCc5cccc(F)c5)c(Cl)c4)c3c2)o1
enzyme activity | inhibitor | radiometric |  | 1 µM | activity vs control | 75% | FC(F)(F)Oc1cccc(-c2cnc3ccc(-c4ccncc4)nn23)c1
cell-free assay | inhibitor |  |  | 10 µM | inhibition | -8% | CNC(=O)c1cc(Oc2ccc(NC(=O)Nc3ccc(Cl)c(C(F)(F)F)c3)cc2)ccn1
enzyme activity | inhibitor |  |  | 10 µM | remaining activity | 87% | CCN(CC)c1ccc(C2=NNC(=O)CC2C)cc1[N+](=O)[O-] (stereo not shown)
enzyme activity | inhibitor |  |  | 2 µM | inhibition | 43% | CNCc1ccc(-c2cc(-c3nc(-c4ccc(S(=O)(=O)C(C)C)cc4)cnc3N)on2)cc1
thermal stability |  | DSF |  | 10 µM | ΔTm | 0.6 °C | N#CC1c2c([nH]c3c(Cl)c(Cl)ccc23)C(=O)NC12CCCCC2 (racemic)
cell-free assay |  | competition with immobilised ligand |  | 1 µM | remaining binding | 100% | COc1ccc2cc(OCC3(C(=O)O)CN(C(=O)c4ccc(F)cc4)C3)ccc2c1
